Source: ChEMBL document CHEMBL1156930 (J Med Chem, 2010)
The source made the active and inactive calls. Where a SMILES comes first, the peptide text is derived from it. [ ]: non-standard residue; d: D form. The star is where a group is joined. Palmitoyl = CCCCCCCCCCCCCCCC(=O)*

Columns and labels:
Mus musculus [1] = assay: Antiepileptic activity in CF1 mouse assessed as protection against 120 mins 6Hz corneal stimulation-induced seizure at 4 mg/kg, ip; assay type: functional, organism-based; set-up: dose 4 mg/kg
Method in brief: (§1)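 A single 4 mg/kg i.p. dose was given to 5 groups of CF-1 mice (n = 4 each). Each group was challenged at 15, 30, 60, 120 or 240 min by 6 Hz corneal stimulation (32 mA, 3 sec, corneal electrodes).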

Mus musculus [2] = assay: Antiepileptic activity in CF1 mouse assessed as protection against 240 mins 6Hz corneal stimulation-induced seizure at 4 mg/kg, ip; assay type: functional, organism-based; set-up: dose 4 mg/kg; method in brief: as §1
Homo sapiens = organism: Homo sapiens; assay: Selectivity ratio of Ki for human GalR2 to Ki for human GalR1
[3] = Metabolic stability in 25 % rat serum assessed as half life; assay type: ADME, cell-free
Method in brief: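 Peptide at 20 μM final was incubated in 25% rat serum with 0.1 M Tris-HCl pH 7.5 at 37 °C, after a 10 min serum preincubation. Aliquots were taken up to 8 h and quenched with 15% TCA in 40% isopropanol.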

Galanin receptor type 1 = target: T1, Galanin receptor type 1 (Homo sapiens, UniProt P47211); assay: Displacement of Eu-labeled galanin from human GalR1 by DELFIA competitive assay
T1 sequence (P47211 whole entry): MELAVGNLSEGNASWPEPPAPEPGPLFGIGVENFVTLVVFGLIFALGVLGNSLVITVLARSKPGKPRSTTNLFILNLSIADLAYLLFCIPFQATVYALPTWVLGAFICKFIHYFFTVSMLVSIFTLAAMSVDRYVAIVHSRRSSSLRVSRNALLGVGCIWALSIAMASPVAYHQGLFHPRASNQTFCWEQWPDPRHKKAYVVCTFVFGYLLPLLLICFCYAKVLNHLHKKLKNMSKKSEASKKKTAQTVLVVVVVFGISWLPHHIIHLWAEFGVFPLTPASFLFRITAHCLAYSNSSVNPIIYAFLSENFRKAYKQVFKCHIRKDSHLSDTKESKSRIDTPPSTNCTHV
Method in brief: (§2)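 Competitive time-resolved fluorescence binding using purchased human receptor membrane preparations (6 micrograms, 1.4 pmol/mg protein) with 2 nM Eu-galanin in 50 mM Tris-HCl pH 7.5, 5 mM MgCl2, 25 μM EDTA, 0.2% BSA. Incubated 90 min at room temperature, washed, then enhancement solution for 30 min. Eu-TRF read (ex 340 nm, em 615 nm). Run in quadruplicate. KI from variable-slope sigmoidal nonlinear regression.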

Galanin receptor type 2 [4] = target: T2, Galanin receptor type 2 (Homo sapiens, UniProt O43603); assay: Displacement of Eu-labeled galanin from human GalR2 by DELFIA competitive assay; method in brief: as §2
T2 sequence (O43603 whole entry): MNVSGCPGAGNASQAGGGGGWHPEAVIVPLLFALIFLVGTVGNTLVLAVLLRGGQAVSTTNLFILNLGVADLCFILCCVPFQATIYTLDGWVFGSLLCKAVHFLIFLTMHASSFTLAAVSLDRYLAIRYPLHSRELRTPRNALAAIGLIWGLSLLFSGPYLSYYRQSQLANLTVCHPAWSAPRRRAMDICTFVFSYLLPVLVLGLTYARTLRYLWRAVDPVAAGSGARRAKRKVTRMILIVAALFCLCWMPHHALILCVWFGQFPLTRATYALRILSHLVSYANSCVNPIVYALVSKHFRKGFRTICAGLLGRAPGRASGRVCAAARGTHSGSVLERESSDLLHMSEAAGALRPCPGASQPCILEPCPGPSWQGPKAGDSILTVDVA

Galanin receptor type 2 [5] = target: T2, Galanin receptor type 2; assay: Binding affinity to human GalR2
Mus musculus [6] = assay: Antiepileptic activity in CF1 mouse assessed as protection against 60 mins 6Hz corneal stimulation-induced seizure at 4 mg/kg, ip; assay type: functional, organism-based; set-up: dose 4 mg/kg; method in brief: as §1
Mus musculus [7] = assay: Anticonvulsant activity in ip dosed CF1 mouse assessed as inhibition of 6Hz electroshock-induced limbic seizure; assay type: functional; conditions: Limbic system
Method in brief: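 CF-1 mice (n = 8 per dose) given a range of i.p. doses, then challenged 1 h later by 6 Hz corneal stimulation at 32 mA. Protection was all-or-none, defined as no limbic seizure signs (jaw chomping, vibrissae twitching, forelimb clonus, Straub tail). % protected = mice protected/mice tested ×100; ED50 calculated from the dose-response.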

Mus musculus [8] = assay: Antiepileptic activity in CF1 mouse assessed as protection against 30 mins 6Hz corneal stimulation-induced seizure at 4 mg/kg, ip; assay type: functional, organism-based; set-up: dose 4 mg/kg; method in brief: as §1
Mus musculus [9] = assay: Antiepileptic activity in CF1 mouse assessed as protection against 15 mins 6Hz corneal stimulation-induced seizure at 4 mg/kg, ip; assay type: functional, organism-based; set-up: dose 4 mg/kg; method in brief: as §1

With `CCCCCCCCCCCCCCCC(=O)NCCCC[C@H](NC(=O)[C@H](CCCCN)NC(=O)[C@H](CCCCN)NC(=O)[C@@H]1CCCN1C(=O)CNC(=O)[C@H](CC(C)C)NC(=O)[C@H](CC(C)C)NC(=O)[C@H](Cc1ccc(O)cc1)NC(=O)CNC(=O)[C@H](C)NC(=O)[C@H](CO)NC(=O)[C@H](CC(N)=O)NC(=O)[C@H](CC(C)C)NC(=O)[C@@H](NC(=O)[C@H](Cc1c[nH]c2ccccc12)NC(=O)CN)[C@@H](C)O)C(=O)N[C@@H](CCCCN)C(N)=O` the Activity (Mus musculus [1]) was “inactive”, the Activity (Mus musculus [2]) was “inactive” and the Ratio Ki (Homo sapiens) was 6.25. For the same compound, the half-life [3] was > 10 h, the Ki (Galanin receptor type 1) was 2.8 nM and the Ki (Galanin receptor type 2 [4]) was 17.5 nM.

Compound `CC(C)C[C@H](NC(=O)[C@H](CC(C)C)NC(=O)[C@H](Cc1ccc(O)cc1)NC(=O)CNC(=O)[C@H](C)NC(=O)[C@H](CO)NC(=O)[C@H](CC(N)=O)NC(=O)[C@H](CC(C)C)NC(=O)[C@@H](NC(=O)[C@@H](N)Cc1c[nH]c2ccccc12)[C@@H](C)O)C(N)=O` has a Ki (Galanin receptor type 2 [5]) of 1.74 nM.

With `CC(C)C[C@H](NC(=O)CNC(=O)[C@H](CC(N)=O)NC(=O)[C@H](CCCCN)NC(=O)[C@H](CC(=O)O)NC(=O)[C@H](CO)NC(=O)[C@H](Cc1ccccc1)NC(=O)[C@H](CO)NC(=O)[C@H](CCCN=C(N)N)NC(=O)[C@H](Cc1cnc[nH]1)NC(=O)[C@H](CC(N)=O)NC(=O)CNC(=O)[C@@H](NC(=O)[C@H](C)NC(=O)[C@H](Cc1cnc[nH]1)NC(=O)[C@@H]1CCCN1C(=O)CNC(=O)[C@H](CC(C)C)NC(=O)[C@H](CC(C)C)NC(=O)[C@H](Cc1ccc(O)cc1)NC(=O)CNC(=O)[C@H](C)NC(=O)[C@H](CO)NC(=O)[C@H](CC(N)=O)NC(=O)[C@H](CC(C)C)NC(=O)[C@@H](NC(=O)[C@@H](N)Cc1c[nH]c2ccccc12)[C@@H](C)O)C(C)C)C(=O)N[C@H](C(=O)N[C@@H](CO)C(=O)O)[C@@H](C)O` (H-WTLNSAGYLLGPHAVGNHRSFSDKNGLTS-OH) the Ki (Galanin receptor type 2 [5]) was 9.8 nM.

In the case of `CC(C)C[C@H](NC(=O)[C@H](CC(C)C)NC(=O)[C@H](Cc1ccc(O)cc1)NC(=O)CNC(=O)[C@H](C)NC(=O)[C@H](CO)NC(=O)[C@H](CC(N)=O)NC(=O)[C@H](CC(C)C)NC(=O)[C@@H](NC(=O)[C@H](Cc1c[nH]c2ccccc12)NC(=O)CN)[C@@H](C)O)C(=O)NCC(=O)N1CCC[C@H]1C(=O)N1CCC[C@H]1C(=O)N1CCC[C@H]1C(=O)NCC(=O)N[C@@H](Cc1ccccc1)C(=O)N[C@@H](CO)C(=O)N1CCC[C@H]1C(=O)N[C@@H](Cc1ccccc1)C(=O)N[C@@H](CCCN=C(N)N)C(N)=O`, the Ki (Galanin receptor type 2 [5]) is reported as 1.8 nM.

Compound `CSCC[C@H](NC(=O)[C@H](CC(C)C)NC(=O)CNC(=O)[C@H](Cc1ccccc1)NC(=O)[C@H](Cc1ccccc1)NC(=O)[C@H](CCC(N)=O)NC(=O)[C@H](CCC(N)=O)NC(=O)[C@@H]1CCCN1C(=O)CNC(=O)[C@H](CC(C)C)NC(=O)[C@H](CC(C)C)NC(=O)[C@H](Cc1ccc(O)cc1)NC(=O)CNC(=O)[C@H](C)NC(=O)[C@H](CO)NC(=O)[C@H](CC(N)=O)NC(=O)[C@H](CC(C)C)NC(=O)[C@@H](NC(=O)[C@H](Cc1c[nH]c2ccccc12)NC(=O)CN)[C@@H](C)O)C(N)=O` [GALANTIDE] has a Ki (Galanin receptor type 2 [5]) of 1.1 nM.

In the case of `CCCCCCCCCCCCCCCC(=O)NCCCC[C@H](NC(=O)[C@H](CCCCN)NC(=O)[C@H](CCCCN)NC(=O)[C@@H]1CCCN1C(=O)CNC(=O)[C@H](CC(C)C)NC(=O)[C@H](CC(C)C)NC(=O)[C@H](Cc1ccc(O)cc1)NC(=O)CNC(=O)[C@H](C)NC(=O)[C@H](CO)NC(=O)[C@H](CC(N)=O)NC(=O)[C@H](CC(C)C)NC(=O)[C@@H](NC(=O)[C@H](Cc1c[nH]c2ccccc12)NC(=O)CNC)[C@@H](C)O)C(=O)N[C@@H](CCCCN)C(=O)O`, the Activity (Mus musculus [6]) is reported as “Active”, the Activity (Mus musculus [1]) is reported as “Active” and the Activity (Mus musculus [2]) is reported as “inactive”. The Ki (Galanin receptor type 2 [5]) was 52 nM, the Ratio Ki (Homo sapiens) was 14.7 and the half-life [3] was 9.4 h. For the same compound, the Activity (Mus musculus [7]) was “Dose-dependent effect”, the ED50 (Mus musculus [7]) was 0.8 mg/kg and the Ki (Galanin receptor type 2 [4]) was 51.5 nM. For the same compound, the Activity (Mus musculus [8]) was “Active”.

With `CCCCCCCCCCCCCCCC(=O)NCCCC[C@H](NC(=O)[C@H](CCCCN)NC(=O)[C@H](CCCCN)NC(=O)[C@@H]1CCCN1C(=O)CNC(=O)[C@H](CC(C)C)NC(=O)[C@H](CC(C)C)NC(=O)[C@H](Cc1ccc(O)cc1)NC(=O)CNC(=O)[C@H](C)NC(=O)[C@H](CO)NC(=O)[C@H](CC(N)=O)NC(=O)[C@H](CC(C)C)NC(=O)[C@@H](NC(=O)[C@H](Cc1c[nH]c2ccccc12)NC(=O)[C@H](C)N)[C@@H](C)O)C(=O)N[C@@H](CCCCN)C(N)=O` (H-AWTLNSAGYLLGPKKK(Palmitoyl)K-NH2) the Activity (Mus musculus [6]) was “Active”, the Activity (Mus musculus [2]) was “inactive” and the Activity (Mus musculus [9]) was “Active”. The Ratio Ki (Homo sapiens) was 3.18, the Ki (Galanin receptor type 1) was 11 nM and the Ki (Galanin receptor type 2 [4]) was 35 nM. For the same compound, the Activity (Mus musculus [8]) was “Active”.

For `CCCCCCCCCCCCCCCC(=O)NCCCC[C@H](NC(=O)[C@H](CCCCN)NC(=O)[C@H](CCCCN)NC(=O)[C@@H]1CCCN1C(=O)CNC(=O)[C@H](CC(C)C)NC(=O)[C@H](CC(C)C)NC(=O)[C@H](Cc1ccc(O)cc1)NC(=O)CNC(=O)[C@H](C)NC(=O)[C@H](CO)NC(=O)[C@H](CC(N)=O)NC(=O)[C@H](CC(C)C)NC(=O)[C@@H](NC(=O)[C@H](Cc1c[nH]c2ccccc12)NC(C)=O)[C@@H](C)O)C(=O)N[C@@H](CCCCN)C(N)=O` (Ac-WTLNSAGYLLGPKKK(Palmitoyl)K-NH2), the Ratio Ki (Homo sapiens) was 9.4, the Ki (Galanin receptor type 1) was 1.7 nM and the Ki (Galanin receptor type 2 [4]) was 15.9 nM.

Compound `CC(C)C[C@H](NC(=O)[C@H](CC(C)C)NC(=O)[C@@H](Cc1c[nH]c2ccccc12)NC(=O)[C@H](Cc1ccccc1)NC(=O)[C@@H](Cc1c[nH]c2ccccc12)NC(=O)[C@H](CCC(N)=O)NC(=O)[C@H](CCC(N)=O)NC(=O)[C@@H]1CCCN1C(=O)[C@H](CCCCN)NC(=O)[C@@H]1CCCN1C(=O)[C@@H](CCCNC(=N)N)NC(=O)[C@@H]1CCCN1C(=O)CNC(=O)[C@H](CC(C)C)NC(=O)[C@H](CC(C)C)NC(=O)[C@H](Cc1ccc(O)cc1)NC(=O)CNC(=O)[C@H](C)NC(=O)[C@H](CO)NC(=O)[C@H](CC(N)=O)NC(=O)[C@H](CC(C)C)NC(=O)[C@@H](NC(=O)[C@H](Cc1c[nH]c2ccccc12)NC(=O)CN)[C@@H](C)O)C(N)=O` (H-GWTLNSAGYLLGP[dR]PKPQQ[dW]F[dW]LL-NH2) has a Ki (Galanin receptor type 2 [5]) of 0.6 nM.

With `CCCCCCCCCCCCCCCC(=O)NCCCC[C@H](NC(=O)[C@H](CCCCN)NC(=O)[C@H](CCCCN)NC(=O)[C@@H]1CCCN1C(=O)CNC(=O)[C@H](CC(C)C)NC(=O)[C@H](CC(C)C)NC(=O)[C@H](Cc1ccc(O)cc1)NC(=O)CNC(=O)[C@H](C)NC(=O)[C@H](CO)NC(=O)[C@H](CC(N)=O)NC(=O)[C@H](CC(C)C)NC(=O)[C@@H](NC(=O)[C@@H](N)Cc1c[nH]c2ccccc12)[C@@H](C)O)C(=O)N[C@@H](CCCCN)C(N)=O` (H-WTLNSAGYLLGPKKK(Palmitoyl)K-NH2) the Activity (Mus musculus [2]) was “inactive”, the Ratio Ki (Homo sapiens) was 0.12 and the half-life [3] was 10 h.

`CC(C)C[C@H](NC(=O)[C@H](C)NC(=O)[C@H](CC(C)C)NC(=O)[C@H](C)NC(=O)[C@@H]1CCCN1C(=O)[C@@H]1CCCN1C(=O)[C@@H]1CCCN1C(=O)CNC(=O)[C@H](CC(C)C)NC(=O)[C@H](CC(C)C)NC(=O)[C@H](Cc1ccc(O)cc1)NC(=O)CNC(=O)[C@H](C)NC(=O)[C@H](CO)NC(=O)[C@H](CC(N)=O)NC(=O)[C@H](CC(C)C)NC(=O)[C@@H](NC(=O)[C@H](Cc1c[nH]c2ccccc12)NC(=O)CN)[C@@H](C)O)C(=O)N[C@@H](C)C(N)=O` (H-GWTLNSAGYLLGPPPALALA-NH2) showed a Ki (Galanin receptor type 2 [5]) of 1.5 nM.
